This note sets out measurements from ChEMBL document CHEMBL1141908, “Inositol tripyrophosphate: a new membrane permeant allosteric effector of haemoglobin” (2005).

Where “and” joins values, the source holds several entries; their conditions need not be identical. Equal entries are not always repeated.

Assay [1] is filed under the species Mus musculus. The assay can be described thus: In vitro P50 value of whole blood of murine was determined after incubation with compound (concentration 30 mM). It counts as functional. The method, boiled down:
(§1)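 Whole blood (human, murine or porcine) incubated 1:1 vol/vol with effector solution at 290–310 mOsM, pH 7, for 60 min at 37 C. Cells then washed three times in 20 mM bis-Tris, pH 7, 308 mOsM. Hb–O2 curves read on a Hemox Analyzer in 20 mM Hemox buffer, pH 7.1–7.2, 37 C. P50 shift in % reported as mean of four values ± SD.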

For assay [2], the species on record is Mus musculus. The assay can be described thus: In vitro percent P50 value of whole blood of murine was determined after incubation with compound (concentration 30 mM). The assay is classed as functional. The method, boiled down: as §1
Assay [3] has as its target Hemoglobin beta chain (Mus musculus) (UniProt P02089). The assay can be described thus: In vitro percent P50 value of free haemoglobin of murine was determined after incubation with compound (concentration 60 mM). It counts as functional. Summed up:
(§2)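 Free haemoglobin (human or murine) was mixed with a 60 mM compound solution adjusted to pH 6.9–7.1. Oxy-Hb dissociation curves were recorded on a Hemox Analyzer. P50 is the O2 partial pressure at 50% Hb saturation, and the shift is expressed as a percentage of untreated Hb. Means of three to ten P50 values were calculated, depending on the compound and species.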

Assay [4] has the same target. The assay can be described thus: In vitro P50 value of free haemoglobin of murine was determined after incubation with compound (concentration 60 mM). The assay is classed as functional. The method, boiled down:
as §2

Assay [5] deals with Hemoglobin subunit beta (Sus scrofa) (UniProt P02067). The assay can be described thus: In vitro percent P50 value of free haemoglobin of procine was determined after incubation with compound (concentration 60 mM). It counts as functional. Summed up: (§3)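 Porcine free Hb mixed with the effector solution (60 mM; pH adjusted to 6.9–7.1). Hb–O2 dissociation curves recorded on a Hemox Analyzer. P50 is the pO2 at 50% Hb saturation. Shift reported as % change versus control; means of three P50 values.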
Chain of Hemoglobin subunit beta (Sus scrofa) (P02067 whole entry): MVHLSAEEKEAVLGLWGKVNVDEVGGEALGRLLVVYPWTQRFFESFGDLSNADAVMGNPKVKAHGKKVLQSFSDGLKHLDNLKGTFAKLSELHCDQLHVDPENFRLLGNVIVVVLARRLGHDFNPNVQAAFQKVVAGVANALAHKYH

A short description of assay [6]: In vitro percent P50 value of free haemoglobin of human was determined after incubation with compound (concentration 60 mM).
Assay [7] can be described thus: In vitro P50 value of free haemoglobin of human was determined after incubation with compound (concentration 60 mM).
Assay [8] addresses Hemoglobin subunit beta (Sus scrofa) (UniProt P02067). The assay can be described thus: In vitro P50 value of free haemoglobin of procine was determined after incubation with compound (concentration 60 mM). It counts as functional. The method, boiled down:
as §3

The nature of assay [9]: In vitro P50 value of whole blood of procine was determined after incubation with compound (concentration 30 mM). It counts as functional, Sus scrofa. Particulars: in the assay text read “concentration 60 mM” for “concentration 30 mM”. Summed up: as §1
The species entered for assay [10] is Homo sapiens. As to the kind of experiment: In vitro P50 value of whole blood of human was determined after incubation with compound (concentration 30 mM). It counts as functional. Summed up:
as §1

Assay [11] can be described thus: In vitro percent P50 value of whole blood of procine was determined after incubation with compound (concentration 60 mM). It counts as functional, Sus scrofa. The method, boiled down: as §1
The species entered for assay [12] is Mus musculus. As to the kind of experiment: In vitro percent P50 value of whole blood of murine was determined after incubation with compound (concentration 4 mM). The assay is classed as functional. The method, boiled down: as §1
The species entered for assay [13] is Homo sapiens. As to the kind of experiment: In vitro percent P50 value of whole blood of human was determined after incubation with compound (concentration 60 mM). It counts as functional. Summed up:
as §1

Assay [14] is filed under the species Homo sapiens. As to the kind of experiment: In vitro percent P50 value of whole blood of human was determined after incubation with compound (concentration 30 mM). The assay is classed as functional. The method, boiled down:
as §1

The species entered for assay [15] is Mus musculus. As to the kind of experiment: In vitro percent P50 value of whole blood of murine was determined after incubation with compound (concentration 60 mM). The assay is classed as functional. Summed up:
as §1

Chain of Hemoglobin beta chain (Mus musculus) (P02089 whole entry): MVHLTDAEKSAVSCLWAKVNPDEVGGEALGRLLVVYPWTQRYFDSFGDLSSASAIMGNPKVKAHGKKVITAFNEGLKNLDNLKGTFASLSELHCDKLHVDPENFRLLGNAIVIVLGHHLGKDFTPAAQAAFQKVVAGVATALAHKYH

On to `CN(C)C1CCCCC1.CN(C)C1CCCCC1.CN(C)C1CCCCC1.CN(C)C1CCCCC1.CN(C)C1CCCCC1.CN(C)C1CCCCC1.O=P1(O)OC2C3OP(=O)(O)OP(=O)(O)OC3C3OP(=O)(O)OP(=O)(O)OC3C2OP(=O)(O)O1` (centres undefined) [listing 1 of 2 here], for which the P50 came to 45.5 Torr in the assay listed under Mus musculus [1] and 20% in the assay filed under Mus musculus [2].
With `O=P1(O)OC2C3OP(=O)(O)OP(=O)(O)OC3C3OP(=O)(O)OP(=O)(O)OC3C2OP(=O)(O)O1` (centres undefined), the P50 in assay [3] was 189% [middle of 4 runs]; in [4] it was 69.7 Torr [middle of 4 runs]; in [5] it was 209%; in assay [6], 225% and 170%; in [7] it was 49.8 Torr and 33.1 Torr; in [8], 68.1 Torr.
For the compound `CN(C)C1CCCCC1.CN(C)C1CCCCC1.CN(C)C1CCCCC1.CN(C)C1CCCCC1.CN(C)C1CCCCC1.CN(C)C1CCCCC1.O=P1(O)OC2C3OP(=O)(O)OP(=O)(O)OC3C3OP(=O)(O)OP(=O)(O)OC3C2OP(=O)(O)O1` (centres undefined) [listing 2 of 2 here], the P50 in assay [3] amounted to 81%; in assay [4] it was 45.1 Torr.
As to `NC1CCCCCCC1.NC1CCCCCCC1.NC1CCCCCCC1.NC1CCCCCCC1.NC1CCCCCCC1.NC1CCCCCCC1.O=P1(O)OC2C3OP(=O)(O)OP(=O)(O)OC3C3OP(=O)(O)OP(=O)(O)OC3C2OP(=O)(O)O1` (centres undefined) [listing 1 of 2 here], the P50 in the assay filed under Mus musculus [1] is given as 41.7 Torr; in the assay listed under Mus musculus [2], 10%.
As for `O=P1(O)OC2C3OP(=O)(O)OP(=O)(O)OC3C3OP(=O)(O)OP(=O)(O)OC3C2OP(=O)(O)O1.c1ccncc1.c1ccncc1.c1ccncc1.c1ccncc1.c1ccncc1` (centres undefined), the P50 is 100% in assay [3], 50 Torr in assay [4], 107% in assay [6] and 31.6 Torr in [7].
Take `NC1CCCCCCC1.NC1CCCCCCC1.NC1CCCCCCC1.NC1CCCCCCC1.NC1CCCCCCC1.NC1CCCCCCC1.O=P1(O)OC2C3OP(=O)(O)OP(=O)(O)OC3C3OP(=O)(O)OP(=O)(O)OC3C2OP(=O)(O)O1` (centres undefined) [listing 2 of 2 here]: the P50 in [3] was found to be 23%; in assay [4] it was 30.6 Torr.
As for `C1CNCCN1.C1CNCCN1.C1CNCCN1.C1CNCCN1.C1CNCCN1.C1CNCCN1.O=P1(O)OC2C3OP(=O)(O)OP(=O)(O)OC3C3OP(=O)(O)OP(=O)(O)OC3C2OP(=O)(O)O1` (centres undefined) [ITPP PIPERAZINIUM], the P50 in the assay filed under Mus musculus [1] is reported as 41.9 Torr; in the assay listed under Mus musculus [2], 7%.
On to `O=P1([O-])OC2C3OP(=O)([O-])OP(=O)([O-])OC3C3OP(=O)([O-])OP(=O)([O-])OC3C2OP(=O)([O-])O1.[Na+].[Na+].[Na+].[Na+].[Na+].[Na+]` (centres undefined) [ITPP SODIUM SALT], for which the P50 in assay [9] was found to be 44.2 Torr; in the assay filed under Homo sapiens [10], 30.8 Torr; in [11], 40%; in the assay listed under Mus musculus [12], 29%; in the assay filed under Homo sapiens [13], 39%.
In the case of `NC1CCCCCC1.NC1CCCCCC1.NC1CCCCCC1.NC1CCCCCC1.NC1CCCCCC1.NC1CCCCCC1.O=P1(O)OC2C3OP(=O)(O)OP(=O)(O)OC3C3OP(=O)(O)OP(=O)(O)OC3C2OP(=O)(O)O1` (centres undefined) [listing 1 of 2 here], the P50 is reported as 41.3 Torr in the assay filed under Mus musculus [1] and 9% in the assay filed under Mus musculus [2].
With `O=P1(O)OC2C3OP(=O)(O)OP(=O)(O)OC3C3OP(=O)(O)OP(=O)(O)OC3C2OP(=O)(O)O1.c1ccncc1.c1ccncc1.c1ccncc1.c1ccncc1.c1ccncc1` (centres undefined) [ITPP PYRIDINIUM SALT], the P50 amounted to 24.3 Torr in the assay listed under Homo sapiens [10], 10% in the assay filed under Homo sapiens [14], 42.7 Torr in the assay listed under Mus musculus [1] and 13% in the assay listed under Mus musculus [2].
As to `C1CNCCN1.C1CNCCN1.C1CNCCN1.O=P1(O)OC2C3OP(=O)(O)OP(=O)(O)OC3C3OP(=O)(O)OP(=O)(O)OC3C2OP(=O)(O)O1` (centres undefined) [ITPP TRIPIPERAZINIUM SALT], the P50 in the assay filed under Mus musculus [1] came out at 42.3 Torr; in the assay listed under Mus musculus [2] it was 8%.
On to `NC1CCCCCC1.NC1CCCCCC1.NC1CCCCCC1.NC1CCCCCC1.NC1CCCCCC1.NC1CCCCCC1.O=P1(O)OC2C3OP(=O)(O)OP(=O)(O)OC3C3OP(=O)(O)OP(=O)(O)OC3C2OP(=O)(O)O1` (centres undefined) [listing 2 of 2 here], for which the values for the P50 in assay [3] and in [4] were 76% and 43.8 Torr, respectively.
`O=P1([O-])OC2C3OP(=O)([O-])OP(=O)([O-])OC3C3OP(=O)([O-])OP(=O)([O-])OC3C2OP(=O)([O-])O1.[Ca+2].[Ca+2].[Ca+2]` (centres undefined): the P50 in the assay filed under Mus musculus [15] is listed as 38%; in the assay listed under Homo sapiens [10], 31 Torr; in the assay filed under Homo sapiens [14] it was 25%; in the assay filed under Mus musculus [1] it was 55.3 Torr.
